High-throughput results: PubChem, Johns Hopkins Ion Channel Center
Most compounds without a hit are left out; they make up all but 3.1% or so of the library.
KCNQ1 act: potentiators or activators of human KCNQ1 potassium channel. CHO-K1 KCNQ1, thallium flux FluxOR fluorescence; hits give high values. B-score at 10 µM. 310,000 compounds, 0.35% hits. AID 2648;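 active means fluorescence ratio B-score, a plate-corrected score, at least three library SD, with initial intensity B-score within 5 SD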
Target sequence (P51787 whole entry, looked up): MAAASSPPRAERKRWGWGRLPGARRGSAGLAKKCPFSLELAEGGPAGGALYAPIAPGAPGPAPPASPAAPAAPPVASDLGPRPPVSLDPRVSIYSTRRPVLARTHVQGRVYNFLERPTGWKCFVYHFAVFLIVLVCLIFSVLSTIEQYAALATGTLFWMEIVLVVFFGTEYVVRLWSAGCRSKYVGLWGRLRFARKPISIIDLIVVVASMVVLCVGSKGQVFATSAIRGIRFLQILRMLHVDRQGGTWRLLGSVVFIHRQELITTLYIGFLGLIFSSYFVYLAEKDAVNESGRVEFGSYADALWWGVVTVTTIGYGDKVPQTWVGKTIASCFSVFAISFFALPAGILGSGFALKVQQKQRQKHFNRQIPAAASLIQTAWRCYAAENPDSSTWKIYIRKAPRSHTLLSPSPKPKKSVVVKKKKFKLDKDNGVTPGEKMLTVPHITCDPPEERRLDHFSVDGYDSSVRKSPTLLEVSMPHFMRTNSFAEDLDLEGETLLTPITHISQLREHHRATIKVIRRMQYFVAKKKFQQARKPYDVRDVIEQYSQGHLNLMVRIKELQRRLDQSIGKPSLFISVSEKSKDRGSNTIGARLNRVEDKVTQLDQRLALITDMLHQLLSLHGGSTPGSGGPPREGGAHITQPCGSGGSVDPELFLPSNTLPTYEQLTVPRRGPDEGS
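Schedule – 37 °C overnight plating, 90-min dark dye load, 20-min compound pretreatment · System – stable KCNQ1 CHO-K1 line · Probe or stimulus – thallium- and potassium-containing depolarizing buffer · Measured by – kinetic FluxOR fluorescence, 10 s baseline plus 110 s post-stimulus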
KCNQ1 inh: inhibitors of human KCNQ1 potassium channel | B-score at 10 µM | CHO-K1 KCNQ1, FluxOR thallium flux fluorescence; hits give high values | P51787 | 310,000 compounds, 1.3% hits;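 active means compounds whose thallium flux B-score, printed positive for inhibition, exceeds three library SD while starting fluorescence stays within three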;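 further: channel opened by potassium depolarization with thallium stimulus after 20 min compound exposure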
KCNK9 block: human KCNK9 channel inhibition. AID 488922. Q9NPC2. HEK293 KCNK9, FluxOR thallium flux fluorescence; hits give low values. 310,000 compounds, 1.2% hits. B-score at 10 µM;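 active means ratio B-score over 3 SD below the library mean, with starting fluorescence within 5 SD of its mean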;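 further: negative B-score means less thallium flux so channel inhibition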
hERG protect: shields human hERG channel from block by proarrhythmic agents; AID 1511; Q12809; activation (rescue from dofetilide block), less the hit threshold, % at 10 µM; CHO-hERG, FluxOR thallium flux, dofetilide IC70 present; 310,000 compounds, 0.51% hits;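 active means activation above the mean of controls blocked by dofetilide plus 5 SD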;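 further: thallium influx through hERG after potassium depolarization seen as dye fluorescence rise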
KCNK3 inh: human KCNK3 channel inhibition, primary screen. O14649. CHO-KCNK3 thallium flux, FluxOR fluorescence; hits give low values. B-score at 10 µM. 340,000 compounds, 0.84% hits. AID 602410;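 active means B-score under library mean minus 4 SD, starting fluorescence ratio at most library mean plus 5 SD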;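 further: more negative B-score means stronger inhibition of thallium flux through KCNK3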
KCNK9 block conf: confirmation of human KCNK9 potassium channel inhibitors; shares compounds with KCNK9 block; 4,900 compounds, 43% hits; inhibition, % at 10 µM; HEK293 KCNK9 cells, FluxOR thallium flux fluorescence;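 active means thallium signal inhibited by more than 5 SD of the compound-free buffer control wells, on both duplicate plates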
Kir2-1 spec: mouse Kir2.1 off-target activity of KCNK9 modulators; shares compounds with KCNK9 block; Kir2.1 cells, FluxOR thallium flux fluorescence; inhibition, % at 10 µM; 4,900 compounds, 4% hits;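 active means thallium signal drop more than 5 SD beyond the mean of the no-compound control wells, seen in both duplicate plates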;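 further: signal is fluorescence rise after thallium addition divided by baseline fluorescence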
KCNK9 uninduced: non-induced cell nonspecific activity of KCNK9 modulators. inhibition, % at 10 µM. non-induced KCNK9-HEK293, FluxOR thallium flux. AID 492997. 4,900 compounds, 40% hits. shares compounds with KCNK9 block;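 active means thallium signal drop beyond 5 SD of the untreated control mean, on both duplicate plates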
Large screens that a line does not name were inactive (follow-up assays come after a bar, where shown).

O=C(CCCOc1ccccc1)NN1C(=O)NC2(CCCCC2)C1=O	none
O=C(Nc1cccc(C(F)(F)F)c1)C1(c2ccccc2)CC1	KCNK9 block -12 | KCNK9 block conf 53% | Kir2-1 spec inactive | KCNK9 uninduced 37%
O=C(O)c1cccc(N2C(=O)C3C4C=CC(C4=C(c4ccccc4)c4ccccc4)C3C2=O)c1 (centres undefined)	none | KCNK9 block conf inactive | Kir2-1 spec inactive | KCNK9 uninduced inactive
COc1ccccc1N1CCN(/N=C/C=C/c2ccccc2[N+](=O)[O-])CC1	none | KCNK9 block conf inactive | Kir2-1 spec inactive | KCNK9 uninduced inactive
CC(OC(=O)CC(C)c1ccccc1)C(=O)Nc1ccc(Cl)cn1 (centres undefined)	none (no result: KCNQ1 act, KCNQ1 inh, KCNK9 block, hERG protect)
O=C(Nc1nc(-c2ccccc2)c(-c2ccccc2)s1)c1ccc(S(=O)(=O)N2CCCCC2)cc1	none
COc1cc(C(CCN2CCN(c3ccccc3)CC2)c2c(OC)cc(OC)c3c(C)cc(=O)oc23)cc(OC)c1OC (centres undefined)	none | KCNK9 block conf inactive | Kir2-1 spec inactive | KCNK9 uninduced inactive
COc1ccc(NC(=O)CSc2nnc(NC(=O)C3CCC3)s2)c(OC)c1	none
COc1cccc(OCC(=O)N(C)Cc2nc(-c3cccc(C)c3)no2)c1	none | KCNK9 block conf inactive | Kir2-1 spec inactive | KCNK9 uninduced inactive
COc1ccccc1Nc1nc(-c2cccc(N3C(=O)c4ccccc4C3=O)c2)cs1	none | KCNK9 block conf inactive | Kir2-1 spec inactive | KCNK9 uninduced inactive
C(=N\N(Cc1ccccc1)c1ccccc1)/c1ccco1	KCNK9 block -8.09 | KCNK9 block conf inactive | Kir2-1 spec inactive | KCNK9 uninduced 42.0%
COc1ccc(CCNC(=O)c2cc3c(=O)n(C)c4ccccc4c3n2C)c(OC)c1	none | KCNK9 block conf inactive | Kir2-1 spec inactive | KCNK9 uninduced inactive
COc1cccc(NC(=O)C(Cc2ccccc2)n2cccc2)c1 (centres undefined)	none
CCc1cccc(CC)c1NC(=O)c1cccc(S(=O)(=O)N2CCN(C)CC2)c1	none
CC(C)(C)OC(=O)C(Cl)(C(=O)OC(C)(C)C)c1ccc2nnnn2n1	none
O=C(Nc1ccnn1C1CCN(Cc2ccn[nH]2)CC1)c1ccccc1	none
CSc1ccc(Cl)c(C(=O)N2CCN(c3ncccn3)CC2)c1	none (no result: KCNQ1 act, KCNQ1 inh, KCNK9 block, hERG protect)
c1coc(CN(Cc2cccs2)Cc2nnnn2C2CCCCC2)c1	none
CCOC(=O)c1c(C)c(C(=O)N2CCc3ccccc3C2)c(C)n1CC	none | KCNK9 block conf inactive | Kir2-1 spec inactive | KCNK9 uninduced inactive
Cc1sc2nc(SCC(=O)NCc3ccco3)n(CCc3ccccc3)c(=O)c2c1C	none
CCCC(=O)Nc1ccccc1NC(=O)c1ccc(OCC)cc1	none
COc1ccc(Br)cc1[C@H]1[C@@H]2C=CCC[C@@]2(C)C(=O)N1Cc1ccccc1	KCNK9 block -15 | KCNK9 block conf 66% | Kir2-1 spec inactive | KCNK9 uninduced 49%
CC1CC(C)CN(C(=O)C(C)N2CCN(S(=O)(=O)c3ccc(C(F)(F)F)cc3)CC2)C1 (centres undefined)	none (no result: KCNQ1 act, KCNQ1 inh, KCNK9 block, hERG protect)
CCOc1ccc(NC(=O)c2ccccc2OCC(=O)c2ccccc2)cc1	KCNK9 block -14 | KCNK9 block conf 42% | Kir2-1 spec inactive | KCNK9 uninduced inactive
Nc1nc(-c2cccs2)c(-c2cccs2)s1	KCNK9 block -8.8 | KCNK9 block conf 44% | Kir2-1 spec inactive | KCNK9 uninduced inactive
CCCOc1c(Br)cc(C2C3=C(CCCC3=O)N(CC)C3=C2C(=O)CCC3)cc1OC	KCNK9 block -8.45 | KCNK9 block conf inactive | Kir2-1 spec inactive | KCNK9 uninduced 31.0%
CCn1cc(CNC(=O)c2cccc([N+](=O)[O-])c2)c(C)n1	none
CCc1cc(C(=O)N2CCCC(C(=O)c3ccc(Cl)cc3)C2)no1 (centres undefined)	none | KCNK9 block conf inactive | Kir2-1 spec inactive | KCNK9 uninduced inactive
O=C(OCC(=O)N1CCOCC1)c1cc(=O)[nH]c2ccccc12	none (no result: KCNQ1 act, KCNQ1 inh, KCNK9 block, hERG protect)
O=C(Nc1nc(-c2ccccc2)cs1)c1cccc(S(=O)(=O)N2CCN(Cc3ccccc3)CC2)c1	none | KCNK9 block conf inactive | Kir2-1 spec inactive | KCNK9 uninduced inactive
O=C(CNS(=O)(=O)c1ccccc1)OCC(=O)c1c[nH]c2ccccc12	none (no result: KCNQ1 act, KCNQ1 inh, KCNK9 block, hERG protect)
O=C(c1ccccc1)N1CCOC(O)(c2ccccc2)C1c1ccccc1 (centres undefined)	none (no result: KCNQ1 act, KCNQ1 inh, KCNK9 block, hERG protect)
Cc1ccc2[nH]c(C)c(/C=C/c3cc[n+](C)cc3)c2c1	KCNK9 block -8.1 | KCNK9 block conf 76% | Kir2-1 spec 56% | KCNK9 uninduced 75%
Cc1cccc(C(=O)N2CCCC(N3CCN(c4cccc(Cl)c4)CC3)C2)n1 (centres undefined)	none | KCNK9 block conf inactive | Kir2-1 spec inactive | KCNK9 uninduced inactive
CN(C)c1cccc(C(=O)OCC(=O)N2CCc3ccccc3C2)c1	none | KCNK9 block conf inactive | Kir2-1 spec inactive | KCNK9 uninduced inactive
Cc1ccc(C(=O)Nc2cccc(C(=O)NCc3ccccc3)c2)o1	none
CCOC(=O)N1CCN(C(=O)CS(=O)Cc2nc(-c3ccc(OC)c(OC)c3)oc2C)CC1 (centres undefined)	none
Cc1cc2c(=O)n(CC(=O)NCC(=O)N3CCN(Cc4ccccc4)CC3)cnc2s1	KCNK9 block -11 | KCNK9 block conf inactive | Kir2-1 spec inactive | KCNK9 uninduced inactive
COc1ccccc1/C=C/c1nc(S(=O)(=O)c2ccccc2)c(N(C)C)o1	KCNK9 block -11 | KCNK9 block conf 53% | Kir2-1 spec inactive | KCNK9 uninduced 28%
COC(=O)c1sccc1NC(=S)N1CCCCC1C (centres undefined)	none | KCNK9 block conf inactive | Kir2-1 spec inactive | KCNK9 uninduced inactive
CN(CC(=O)Nc1ccccc1Cl)C(=O)CCc1nc2ccccc2c(=O)[nH]1	none
Cc1ccc(C)c(NC(=O)c2ccccc2Sc2ccc([N+](=O)[O-])cc2Cl)c1	KCNK9 block -14 | KCNK9 block conf 61% | Kir2-1 spec inactive | KCNK9 uninduced 47%
CSc1nc(NCc2ccco2)c2ccccc2n1	none
CCC(=O)NCCc1nc2cc(NC(=O)c3ccco3)ccc2n1C	none
C=CCn1c(SCc2cc(C(C)=O)ccc2OCC)nc2ccccc2c1=O	KCNK9 block -13 | KCNK9 block conf 66% | Kir2-1 spec inactive | KCNK9 uninduced 43%
CCN(CC)S(=O)(=O)c1ccc(N2CCc3ccccc3C2)nc1	none | KCNK9 block conf inactive | Kir2-1 spec inactive | KCNK9 uninduced inactive
O=C1/C(=C\c2ccc(Br)o2)SC(=Nc2ccccc2)N1c1ccccc1	KCNK9 block -8.4 | KCNK9 block conf inactive | Kir2-1 spec inactive | KCNK9 uninduced 37%
Cc1cc(C)n(-c2nc3ccccc3nc2Nc2ccc(CC(=O)O)cc2)n1	none
O=[N+]([O-])c1ccc(COc2cccc(CN3CCCCC3)c2)cc1	none (no result: KCNQ1 act, KCNQ1 inh, KCNK9 block, hERG protect)
CCC(C)c1ccccc1OCCn1ccnc1 (centres undefined)	none
